# Most compounds without a hit are left out; they make up all but 3.1% or so of the library.
# DENV2 CPE rescue – DENV2-induced cell death inhibition | DENV2-infected cells, cytopathic effect rescue, plate reader | CPE inhibition, % at 9.99 µM | 350,000 compounds, 1.7% hits; in the data active means CPE inhibition above about 20%, passing the limit was not always enough; inconclusive means no clear call, values can overlap the other calls; tested in BHK-21 cells;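 further: 0% = median of neutral control wells and 100% = median of positive control wells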
# rRNA inh HTS – inhibits bacterial ribosomal RNA function over humanized ribosomes; E. coli WT GFP vs humanized-ribosome RFP mutants, fluorescence, 24 h; hits give low values; DMSO median 0, no signal -100; GFP signal change (wild-type ribosome), % (no concentration beside the values); 350,000 compounds, 1.6% hits;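 active means significant combined selectivity score with lowered wild-type GFP, culture density cut under 30%, mutant RFP and density less affected; inactive means any of these conditions unmet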
# Cneo AK release – causes C. neoformans cell lysis; adenylate kinase release luminescence, 4 h; normalised: neutral wells 0, clomiphene wells 100; lysis activity, % at 15 µM; 360,000 compounds, 0.2% hits; AID 651654;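 active means mean lysis activity across replicates of at least 80%, whatever share of replicates individually reach that level; inactive means mean lysis activity below 80%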
#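 Assay system: Cryptococcus neoformans yeast cells / Dosing: single-point compound dose / Timing: 4 h at 37 °C static, read 1 h later / Measured by: luminescence of released adenylate kinase using an AK detection reagent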
# E-selectin induc – induces E-selectin expression in human endothelial cells | P16581 | 260,000 compounds, 0.37% hits | activation, % at 7.58 µM | HUVEC E-selectin immunofluorescence imaging; normalized: neutral wells 0, TNF-alpha wells 100;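 active means mean E-selectin-positive cell signal at least 10% of the positive control, reached in at least 60% of replicates, without over 20% cell loss; inconclusive means no rule given, readout overlaps actives, possibly toxicity-flagged; inactive means the rest, including those meeting only one limit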
# Target sequence (P16581 whole entry, looked up): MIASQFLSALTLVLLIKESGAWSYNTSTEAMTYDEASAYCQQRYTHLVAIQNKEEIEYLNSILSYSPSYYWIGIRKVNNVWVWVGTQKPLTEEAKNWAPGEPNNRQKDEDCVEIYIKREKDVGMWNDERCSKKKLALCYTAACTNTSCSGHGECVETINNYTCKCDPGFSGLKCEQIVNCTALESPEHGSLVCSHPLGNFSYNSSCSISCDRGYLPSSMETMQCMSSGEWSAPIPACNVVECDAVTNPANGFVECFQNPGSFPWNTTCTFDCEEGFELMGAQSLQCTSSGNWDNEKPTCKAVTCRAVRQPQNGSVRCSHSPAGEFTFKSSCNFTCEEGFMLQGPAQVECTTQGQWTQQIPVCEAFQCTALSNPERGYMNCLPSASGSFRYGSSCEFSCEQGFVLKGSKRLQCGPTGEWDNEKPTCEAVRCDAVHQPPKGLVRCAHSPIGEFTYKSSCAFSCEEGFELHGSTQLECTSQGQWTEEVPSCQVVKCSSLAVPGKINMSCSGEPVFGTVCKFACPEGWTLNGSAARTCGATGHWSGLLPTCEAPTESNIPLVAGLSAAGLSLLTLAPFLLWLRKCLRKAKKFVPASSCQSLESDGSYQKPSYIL
#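 Material: HUVEC primary endothelial cells; Amount: 3,000 cells per well; Dosing: single concentration; Medium: EGM-2 growth medium on 0.1% gelatin-coated wells; Read-out basis: percent E-selectin-positive cells; Signal: immunofluorescence imaging; Control set: TNF-alpha, DMSO.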
# miR122 inh – miR-122 inhibition in Huh7 cells. 340,000 compounds, 0.3% hits. Huh7 miR-122 Renilla luciferase sensor, 48 h; neutral wells = 0, positive control = 100. activation (reporter increase), % at 12.5 µM;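 active means mean replicate activation score at least 90 and every replicate individually at or above 90; inconclusive means only one of the two criteria met; inactive means neither criterion met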;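 further: higher luciferase means less miR-122 activity so hits act as miR-122 inhibitors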
# Starred values were filed as active, the others as inactive; ? = inconclusive; . = not tested or not shown; [ ] = remark or other dose.
SMILES,DENV2 CPE rescue,rRNA inh HTS,Cneo AK release,E-selectin induc,miR122 inh
COc1cccc(NC(=O)N[C@@H]2C=C[C@@H](CC(=O)Nc3ccccc3)O[C@@H]2CO)c1,-2,-6,.,0,.
C[C@@H]1CN([C@H](C)CO)C(=O)Cc2cc(NC(=O)Cc3cn(C)c4ccccc34)ccc2O[C@H]1CN(C)C(=O)Nc1ccc2c(c1)OCO2,-3,-1,0,-7,8[16.7 µM]
C[C@@H]1CN([C@@H](C)CO)C(=O)Cc2cc(N(C)C)ccc2O[C@@H]1CN(C)Cc1ccc(C(F)(F)F)cc1,27*,0,9,-11,-3[16.7 µM]
CC(C)(C)S(=O)(=O)c1cnc(-c2cnccn2)nc1N,4,16,1,46*,4
CCNC(=O)Nc1ccc2c(c1)C(=O)N(C)[C@@H]1CC[C@@H](CC(=O)NCC3CCCCC3)O[C@@H]1CO2,15,1,-4,0,4[16.7 µM]
Nc1cccc(O)c1,21*,6,-3,.,5
CN1CCN(C(=O)C[C@H]2CC[C@@H]3[C@H](COC[C@@H](O)CN3Cc3cccc(F)c3)O2)CC1,-1,-1,-2,0,-3[16.7 µM]
COc1cc(CCCN2CCNC[C@@H]2c2ccccc2)cc(OC)c1OC,70*,8,-3,0,-1
Cc1noc(C)c1S(=O)(=O)Nc1ccc2c(c1)CC(=O)N([C@H](C)CO)C[C@H](C)[C@H](CN(C)S(=O)(=O)c1cccs1)O2,-8,1,115*,0,59[16.7 µM]
CCC(=O)Nc1ccc2c(c1)C(=O)N(C)C[C@H](OC)[C@H](C)CN(C(=O)CN1CCOCC1)[C@@H](C)CO2,.,5,.,0,4[16.7 µM]
COC(=O)C[C@@H]1CC[C@@H]2[C@@H](COc3ccc(NS(=O)(=O)c4cccc(F)c4)cc3C(=O)N2C)O1,-6,-1,-7,0,-3[16.7 µM]
O=[N+]([O-])c1ccc(N=Nc2ncc[nH]2)cc1,14,9,7,30*,.
C[C@@H]1CCCCO[C@H](CN(C)CC2CC2)[C@H](C)CN([C@@H](C)CO)C(=O)c2cc(NS(=O)(=O)c3cccs3)ccc2O1,42*,1,.,0,.
C=CCn1c(C)nnc1SCC(=O)NC1CC1,93*,0,0,0,0
CC(C)NC(=O)Nc1ccc2c(c1)CC(=O)N(C)C[C@H](C)[C@@H](CN(C)C(=O)OC(C)(C)C)O2,.,1,.,.,.
CCNC(=O)C[C@@H]1CC[C@H](NC(=O)NC2CCCCC2)[C@@H](CO)O1,2,2,1,0,.
CC(C)(C(=O)N1CCC1(C)C(=O)NS(=O)(=O)c1cccc(Cl)c1)c1ccccc1 (centres undefined),44*,2,-1,0,22
Cc1nc(SCC(=O)N(C)C2CCCCC2)[nH]c(=O)c1Cc1ccccc1,.,-26*,-2,.,1
C[C@@H]1CN([C@H](C)CO)C(=O)c2cccc(NS(=O)(=O)c3ccc(Cl)cc3)c2O[C@H]1CN(C)Cc1ccc(C(=O)Nc2ccccc2N)cc1,-3,-2,.,3,.
CN(C)CCCNC(=O)[C@@H]1[C@@H](CO)[C@@H]2Cn3c(ccc(-c4ccncc4)c3=O)[C@H]1N2C(=O)C1CC1,-3,4,0,-1,3[16.7 µM]
C[C@@H]1CN([C@@H](C)CO)C(=O)Cc2cc(NC(=O)Nc3ccc(C(F)(F)F)cc3)ccc2O[C@H]1CN(C)S(=O)(=O)c1cccs1,35*,-1,-2,0,-3[16.7 µM]
Cc1ccc(NC(=O)CCc2c(C)nn(-c3ccc(N4CCCCC4)nn3)c2C)cc1F,0,-1,-6,.,-5
O=C(c1cccnc1)N1C[C@H]2[C@@H](c3ccccc31)[C@H](CO)N2C(=O)C1CCOCC1,4,5,-5,0,29[16.7 µM]
CCOc1cc(/C=C/c2ccc3cccc([N+](=O)[O-])c3n2)cc(Cl)c1O,.,.,.,.,113*
CC(C)NC(=O)N(C)C[C@@H]1Oc2c(NC(=O)CCCCCC(=O)Nc3ccccc3N)cccc2C(=O)N([C@@H](C)CO)C[C@H]1C,25*,8,.,-14,.
SMILES,DENV2 CPE rescue,rRNA inh HTS,Cneo AK release,E-selectin induc,miR122 inh
O=[N+]([O-])c1ccc(NN=Cc2ccc(O)cc2O)nc1,-12,-22*,0,0,9
CCCCc1cn(C[C@H](Cc2ccccc2)NC(=O)N[C@H](CO)CCc2oc(C(C)=O)c(C(=O)OC)c2C(=O)OC)nn1,22*,.,-2,.,.
CCCCCC(=O)N1C[C@H](n2cc(COC(=O)c3ccccc3)nn2)[C@@H](O)C[C@@H]1c1ccc(C)cc1,-15,-3,2,0,-3
Cc1cccc(NC(=S)NCC23C=CC(O2)C2C(=O)N(c4ccc(Cl)cc4)C(=O)C23)c1 (centres undefined),.,.,.,1,.
CN1C(=O)c2cc(NC(=O)C3CC3)ccc2OC[C@H]2O[C@H](CC(=O)NCC3CCCCC3)CC[C@@H]21,12,-1,-4,0,12[16.7 µM]
COc1ccc(C)cc1S(=O)(=O)Nc1cccc(C)c1,-4,16,.,.,.
Cc1noc(C)c1NC(=O)Nc1ccc2c(c1)C(=O)N([C@@H](C)CO)C[C@@H](C)[C@H](CN(C)CC1CCCCC1)O2,1,1,0,2,-11[16.7 µM]
CCCS(=O)(=O)c1ccc(COC(=O)c2cccc(NC(=O)C(C)C)c2)cc1,-1,-39*,.,.,.
Nc1ccc(-c2cc3ccccc3c(=O)o2)cc1,67*,17,2,.,-6
C[C@@H]1CN([C@@H](C)CO)C(=O)c2cc(NS(=O)(=O)c3cccs3)ccc2O[C@@H](C)CCCCO[C@@H]1CN(C)C,20*,0,-5,0,-6[16.7 µM]
CO[C@@H]1CN(C)C(=O)c2ccc(NC(=O)C3CC3)cc2OC[C@H](C)NC[C@@H]1C,-3,2,11,1,.
CCC(=O)Nc1ccc2c(c1)OC[C@@H](C)N(C(=O)C1CC1)C[C@H](C)[C@H](OC)CN(C)C2=O,36*,-2,.,0,.
COCCNC(=O)C1CCC(CNS(=O)(=O)c2ccc(F)cc2)CC1 (centres undefined),34*,11,1,0,-6
Cc1cc(C)nc(NC(=O)c2ccc(COc3ccccc3Cl)cc2)c1,-6,-24*,-2,.,-8
CCCCNC(=O)C1C(c2ccc(C(F)(F)F)cc2)=Nc2ccccc2N1C(=O)c1cccc2ccccc12 (centres undefined),28*,5,.,0,.
O=C(Cc1ccccc1[N+](=O)[O-])Nc1cccc(S(=O)(=O)NC2=NCCCCC2)c1,1,-3,3,0,17
C[C@@H]1CN([C@H](C)CO)C(=O)c2cccc(NS(=O)(=O)c3ccc(F)cc3)c2O[C@H]1CN(C)S(=O)(=O)c1cn(C)cn1,-7,2,-2,0,5[16.7 µM]
COc1ccc(C)cc1S(=O)(=O)Nc1cccc(SC)c1,.,.,.,.,166*
O=C(Nc1ccc(S(=O)(=O)Nc2ncccn2)cc1)c1cc([N+](=O)[O-])ccc1Cl,-2,11,2,.,-7
COc1ccc(CCn2c(C)nc3ccccc3c2=O)cc1OC,-7,6,2,.,6

# Assay outcomes (PubChem)
